The source of these data is ChEMBL document CHEMBL3232828, “A potential CARB-pharmacophore for antineoplastic activity: part 1” (2014).

What all share (format): functional
In test [1] the test system is A549. The test is described as follows: Cytotoxicity against hormone-independent human A549 cells at 8 mM after 12 hrs by CCK-8 assay. The procedure, abridged: (§1)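 A549 adherent cells in DMEM with FBS and penicillin-streptomycin at 37 °C, 5% CO2. Seeded at 1 × 10^4 cells/well and attached for 12 h. Compound applied for 12 h, followed by 3 h in serum-free medium with 10% CCK-8. OD at 450 nm. Viability expressed as 100 × (S−B)/(K−B) relative to untreated cells.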
A general note: Formazan colour is commonly taken as a measure of viable cells.

Test [2] relates to A549. The test is described as follows: Cytotoxicity against hormone-independent human A549 cells at 6 mM after 12 hrs by CCK-8 assay. The procedure, abridged: as §1
Test [3] relates to A549. The test is described as follows: Cytotoxicity against hormone-independent human A549 cells at 4 mM after 12 hrs by CCK-8 assay. The method in brief:
as §1

Test [4] relates to A549. Nature of the test: Cytotoxicity against hormone-independent human A549 cells at 2 mM after 12 hrs by CCK-8 assay. The procedure, abridged:
as §1

Test [5] deals with LoVo. Nature of the test: Cytotoxicity against hormone-independent human LoVo cells at 8 mM after 12 hrs by CCK-8 assay. The method in brief: (§2)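 For LoVo colorectal adenocarcinoma cells, cultured in DMEM supplemented with FBS and penicillin-streptomycin (37 °C, 5% CO2), 2.5 × 10^4 cells/well were plated 12 h ahead, then treated 12 h. Read-out: CCK-8 (10% in serum-free medium, 3 h), absorbance 450 nm. Percent viability = 100 × (S−B)/(K−B) using blank and control wells.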

The test system of test [6] is LoVo. The test is described as follows: Cytotoxicity against hormone-independent human LoVo cells at 6 mM after 12 hrs by CCK-8 assay. The procedure, abridged:
as §2

Test [7] relates to LoVo. Nature of the test: Cytotoxicity against hormone-independent human LoVo cells at 4 mM after 12 hrs by CCK-8 assay. The method in brief:
as §2

Test [8] concerns LoVo. Nature of the test: Cytotoxicity against hormone-independent human LoVo cells at 2 mM after 12 hrs by CCK-8 assay. The procedure, abridged: as §2
Test [9] has as its system MCF7. The test is described as follows: Cytotoxicity against hormone-dependent human MCF7 cells at 8 mM after 12 hrs by CCK-8 assay. The method in brief:
(§3)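 MCF-7 monolayers grown in DMEM plus FBS and penicillin-streptomycin (37 °C, 5% CO2), plated 5 × 10^4 cells/well 12 h before dosing. Exposure 12 h at the listed concentration. Viability measured by WST-8 (CCK-8) reduction: 10% CCK-8 in serum-free medium, 3 h, absorbance 450 nm. Viability% = 100 × (sample−blank)/(control−blank).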

Test [10] has as its system MCF7. Nature of the test: Cytotoxicity against hormone-dependent human MCF7 cells at 4 mM after 12 hrs by CCK-8 assay. The procedure, abridged:
as §3

Test [11] relates to MCF7. Nature of the test: Cytotoxicity against hormone-dependent human MCF7 cells at 2 mM after 12 hrs by CCK-8 assay. The method in brief:
as §3

Test [12] deals with HeLa. Nature of the test: Cytotoxicity against hormone-dependent human HeLa cells at 8 mM after 12 hrs by CCK-8 assay. The method in brief: (§4)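 HeLa cells (adherent) in F-12K medium with fetal bovine serum and penicillin-streptomycin, 37 °C, 5% CO2. Seeded at 1 × 10^4 cells/well and allowed to form a monolayer for 12 h. Treated 12 h at the stated concentration. Medium then replaced with serum-free medium containing 10% CCK-8 for 3 h. OD read at 450 nm. Viability% = 100 × (S−B)/(K−B) against blank and untreated control.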

In test [13] the test system is HeLa. The test is described as follows: Cytotoxicity against hormone-dependent human HeLa cells at 4 mM after 12 hrs by CCK-8 assay. The procedure, abridged:
as §4

The test system of test [14] is HeLa. The test is described as follows: Cytotoxicity against hormone-dependent human HeLa cells at 2 mM after 12 hrs by CCK-8 assay. The procedure, abridged:
as §4

The test system of test [15] is MCF7. Nature of the test: Cytotoxicity against hormone-dependent human MCF7 cells at 6 mM after 12 hrs by CCK-8 assay. The procedure, abridged:
as §3

For test [16], the system named is HeLa. The test is described as follows: Cytotoxicity against hormone-dependent human HeLa cells at 6 mM after 12 hrs by CCK-8 assay. The procedure, abridged: as §4
Test [17] concerns K562. Nature of the test: Cytotoxicity against human K562 cells at 8 mM after 12 hrs by CCK-8 assay. The procedure, abridged: (§5)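 Suspension K562 cells maintained in RPMI 1640 with FBS and penicillin-streptomycin at 37 °C, 5% CO2. Seeded at 2 × 10^4 cells/well and exposed 12 h at the given concentration. Then incubated 3 h with 10% CCK-8 in serum-free medium. OD 450 nm. Viability% = 100 × (S−B)/(K−B) versus blank and untreated control.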

Test [18] concerns K562. Nature of the test: Cytotoxicity against human K562 cells at 6 mM after 12 hrs by CCK-8 assay. The method in brief: as §5
The test system of test [19] is K562. Nature of the test: Cytotoxicity against human K562 cells at 4 mM after 12 hrs by CCK-8 assay. The procedure, abridged:
as §5

For test [20], the system named is K562. Nature of the test: Cytotoxicity against human K562 cells at 2 mM after 12 hrs by CCK-8 assay. The method in brief:
as §5

In the case of `OC[C@@]12CO[C@H](O1)[C@H](O)[C@@H](O)[C@H]2O`, the Activity turned out to be 7% in the test with A549 [1]; 5% with A549 [2]; 4% in the test with A549 [3]; 23% in the test with A549 [4]; 12% with LoVo [5]; 13% in the test with LoVo [6]. The Activity is reported as 7% with LoVo [7]; 9% in the test with LoVo [8]; 3% in the test with MCF7 [9]; 2% in the test on MCF7 [10]; 6% with MCF7 [11]; 3% with HeLa [12]. Further, the values for the Activity in the test on HeLa [13], in the test on HeLa [14] and in the test on MCF7 [15] were 4%, 4% and 5%, respectively.
For `O[C@@H]1[C@@H](O)[C@H](O)[C@]2(CO2)[C@@H](O)[C@H]1O`, the Activity amounted to 26% in the test with A549 [1]; 20% in the test with A549 [2]; 24% in the test on LoVo [5]; 5% in the test with LoVo [6]; 66% in the test with MCF7 [9]; 46% in the test on MCF7 [10]. Also, the Activity in the test on MCF7 [11] is recorded as 22%; in the test with HeLa [12], 7%; with HeLa [16], 2%; in the test with K562 [17] it was 36%; in the test with K562 [18], 26%; with K562 [19], 20%. Further, the Activity with K562 [20] was 6%; in the test on MCF7 [15], 53%.
On to `OCC1(O)SC[C@@H](O)C(O)C1O` (single isomer, unassigned), for which the Activity in the test on A549 [1] is recorded as 55%; in the test with A549 [2], 46%; in the test with A549 [3], 44%; in the test on A549 [4], 44%; in the test on LoVo [5], 42%; with LoVo [6], 32%. Also, the Activity in the test on LoVo [7] was found to be 25%; in the test on LoVo [8] it was 28%; with MCF7 [9], 2%; in the test with MCF7 [10], 7%; with MCF7 [11], 3%; in the test on HeLa [12] it was 51%. In addition, the Activity with HeLa [16] is reported as 48%; with HeLa [13], 30%; in the test with HeLa [14], 28%; in the test on MCF7 [15], 3%.
In the case of `OC[C@H]1SC(O)[C@H](O)[C@@H](O)[C@@H]1O` (stereo not given in full), the Activity with A549 [1] was determined as 97%; in the test with A549 [2] it was 96%; in the test with A549 [3] it was 96%; in the test on A549 [4] it was 79%; with LoVo [5] it was 88%; with LoVo [6] it was 85%. The Activity is 54% in the test on LoVo [7]; 28% in the test with LoVo [8]; 49% in the test on MCF7 [9]; 25% in the test on MCF7 [10]; 17% with MCF7 [11]; 98% with HeLa [12]. Besides, the Activity in the test on HeLa [16] worked out at 99%; with HeLa [13] it was 90%; in the test with HeLa [14], 70%; in the test with K562 [17] it was 98%; in the test on K562 [18], 94%; in the test with K562 [19] it was 45%. Further, the Activity was 6% in the test on K562 [20] and 40% with MCF7 [15].
